Source: ChEMBL document CHEMBL1240420, “Synthesis and biological evaluation of cinnamido linked pyrrolo[2,1-c][1,4]benzodiazepines as antimitotic agents” (Eur J Med Chem, 2010)
Counter-ions that a name gives are not always drawn.

Columns and labels:
Type in all cases: functional
[1] = tested on: KB; test: Cytotoxicity against human KB cells after 48 hrs by SRB assay
Summary of the method: (§1)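 Cells were grown in RPMI 1640 with 10% FBS and 2 mM L-glutamine, plated 24 h before dosing, then given continuous 48 h exposure at 0.1, 1, 10 and 100 µM in triplicate wells. Cells were fixed with cold TCA (10% final, 60 min, 4 °C), stained with 0.4% SRB in 1% acetic acid for 20 min, eluted with 10 mM Tris base, and read at 540/690 nm. GI50 was taken from [(Ti−Tz)/(C−Tz)]×100 = 50; three determinations were averaged.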

[2] = Cytotoxicity against human GURAV cells after 48 hrs by SRB assay; summary of the method: as §1
[3] = tested on: PC-3; test: Cytotoxicity against human PC3 cells after 48 hrs by SRB assay; details: PC-3, 48 h; summary of the method: as §1
[4] = tested on: COLO 205; test: Cytotoxicity against human COLO205 cells after 48 hrs by SRB assay; details: COLO 205, 48 h; summary of the method: as §1
[5] = tested on: SiHa; test: Cytotoxicity against human SiHa cells after 48 hrs by SRB assay
Summary of the method: (§2)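 Cells grown in RPMI 1640 with 10% FBS and 2 mM L-glutamine, plated and left 24 h at 37 °C/5% CO2, then exposed continuously for 48 h to 0.1, 1, 10 and 100 µM in triplicate wells. Fixed with cold TCA (10% final), stained with 0.4% SRB, eluted with 10 mM Tris base, read at 540 nm (690 nm reference). GI50 from [(Ti−Tz)/(C−Tz)]×100 = 50; mean of three determinations.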

[6] = tested on: HOP-62; test: Cytotoxicity against human HOP62 cells after 48 hrs by SRB assay; details: HOP-62, 48 h; summary of the method: as §1
[7] = tested on: A2780; test: Cytotoxicity against human A2780 cells after 48 hrs by SRB assay; details: A2780, 48 h; summary of the method: as §1
[8] = tested on: A549; test: Cytotoxicity against human A549 cells after 48 hrs by SRB assay; details: A549, 48 h; summary of the method: as §1
[9] = tested on: MCF7; test: Cytotoxicity against human MCF7 cells after 48 hrs by SRB assay; details: MCF7, 48 h; summary of the method: as §1
[10] = tested on: ZR-75-1; test: Cytotoxicity against human ZR-75-1 cells after 48 hrs by SRB assay; details: ZR-75-1, 48 h; summary of the method: as §2
[11] = Cytotoxicity against human DWD cells after 48 hrs by SRB assay; summary of the method: as §1

| SMILES | GI50 [1] | GI50 [2] | GI50 [3] | GI50 [4] | GI50 [5] | GI50 [6] | GI50 [7] | GI50 [8] | GI50 [9] | GI50 [10] | GI50 [11] |
| --- | --- | --- | --- | --- | --- | --- | --- | --- | --- | --- | --- |
| COc1cccc2c1C(=O)c1c(O)c3c(c(O)c1C2=O)C[C@@](O)(C(=O)CO)C[C@@H]3O[C@H]1C[C@H](N)[C@H](O)[C@H](C)O1 [DOXORUBICIN HYDROCHLORIDE] | 130 nM | 140 nM | 160 nM | 130 nM | 150 nM | 120 nM | < 100 nM | < 100 nM | < 100 nM | 120 nM | 120 nM |
| COc1cc2c(cc1O)N=C[C@@H]1CCCN1C2=O | 170 nM | 160 nM | 200 nM | 110 nM | 170 nM | 150 nM | 140 nM | 160 nM | 170 nM |  |  |
| COc1cc(/C=C/C(=O)N2CCN(C(=O)c3cc(OC)c(OC)c(OC)c3)CC2)ccc1OCCCCCOc1cc2c(cc1OC)C(=O)N1CCC[C@H]1C=N2 | 120 nM | 130 nM | 140 nM | < 100 nM | 140 nM | 150 nM | 110 nM | 110 nM | 130 nM | 140 nM | < 100 nM |
| COc1cc(/C=C/C(=O)N2CCN(C(=O)/C=C/c3ccc(OCCCOc4cc5c(cc4OC)C(=O)N4CCC[C@H]4C=N5)c(OC)c3)CC2)ccc1OCCCOc1cc2c(cc1OC)C(=O)N1CCC[C@H]1C=N2 | 140 nM | 140 nM | 150 nM | < 100 nM | 160 nM | 150 nM | 120 nM | < 100 nM | < 100 nM | < 100 nM | < 100 nM |
| COc1cc(/C=C/C(=O)N2CCN(C(=O)c3cc(OC)c(OC)c(OC)c3)CC2)ccc1OCCCCCCOc1cc2c(cc1OC)C(=O)N1CCC[C@H]1C=N2 | 1900 nM | 1900 nM | 1900 nM | 2100 nM | 2500 nM | 2600 nM | 180 nM | 160 nM | 180 nM | 210 nM | 170 nM |
| COc1cc(/C=C/C(=O)N2CCN(C(=O)c3cc(OC)c(OC)c(OC)c3)CC2)ccc1OCCCCOc1cc2c(cc1OC)C(=O)N1CCC[C@H]1C=N2 | 150 nM | 110 nM | < 100 nM | < 100 nM | 170 nM | 170 nM | 150 nM | 120 nM | 140 nM | 150 nM | 110 nM |
